PfG6PD inh = PfG6PD (Plasmodium falciparum) enzyme inhibition; PfGluPho enzyme, NADPH resazurin-diaphorase fluorescence; 350,000 tested, 0.78% active; inhibition, % at 20 µM;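 active = inhibition reaching at least a set limit at 20 µM in the primary screen, cut at about 59% in these data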;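 also: 0% = DMSO wells with substrate and 100% = DMSO wells lacking glucose-6-phosphate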
HKDC1 inh = HKDC1 (human) hexokinase inhibition. recombinant HKDC1, G6PDH/diaphorase resazurin coupled fluorescence. inhibition, % at 20 µM. 340,000 tested, 0.16% active. AID 493160;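 active = inhibition above about 35% when tested at 20 µM, limit read from the data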;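 also: plate controls were DMSO wells with enzyme for no effect and DMSO wells lacking enzyme for full effect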
Target sequence (Q2TB90 whole entry, looked up): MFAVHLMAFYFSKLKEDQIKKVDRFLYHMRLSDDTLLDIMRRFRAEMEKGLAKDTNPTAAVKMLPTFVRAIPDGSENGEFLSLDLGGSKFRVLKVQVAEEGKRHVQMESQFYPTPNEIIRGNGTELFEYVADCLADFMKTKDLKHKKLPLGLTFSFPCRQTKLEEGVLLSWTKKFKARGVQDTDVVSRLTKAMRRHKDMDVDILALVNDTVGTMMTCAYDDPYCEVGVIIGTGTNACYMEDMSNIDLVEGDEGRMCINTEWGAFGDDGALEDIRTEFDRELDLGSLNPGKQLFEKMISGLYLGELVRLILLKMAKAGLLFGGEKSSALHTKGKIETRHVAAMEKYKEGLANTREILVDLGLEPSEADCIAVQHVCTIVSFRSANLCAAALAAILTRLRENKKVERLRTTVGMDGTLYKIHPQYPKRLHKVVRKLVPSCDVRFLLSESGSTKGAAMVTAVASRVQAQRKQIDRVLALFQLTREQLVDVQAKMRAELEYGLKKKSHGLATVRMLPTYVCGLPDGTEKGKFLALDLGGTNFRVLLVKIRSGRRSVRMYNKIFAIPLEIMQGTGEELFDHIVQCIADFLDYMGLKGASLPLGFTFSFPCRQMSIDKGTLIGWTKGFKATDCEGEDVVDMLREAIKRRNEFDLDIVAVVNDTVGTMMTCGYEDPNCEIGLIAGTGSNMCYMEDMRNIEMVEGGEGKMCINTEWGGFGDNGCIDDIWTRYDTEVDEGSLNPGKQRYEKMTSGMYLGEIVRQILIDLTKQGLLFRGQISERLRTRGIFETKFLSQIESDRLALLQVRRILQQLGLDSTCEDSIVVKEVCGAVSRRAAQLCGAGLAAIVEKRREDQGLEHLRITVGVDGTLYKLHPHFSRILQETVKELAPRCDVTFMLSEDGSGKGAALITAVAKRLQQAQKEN
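Test system: Recombinant HKDC1 (HK5) hexokinase enzyme, produced in-house | Input: HKDC1 at 5 µg/mL | Buffer or medium: Tris pH 8.0 buffer with MgCl2, Tween-20, BSA, BME | Schedule: 90 min reaction incubation at room temperature, dark | Technique: Resazurin-to-resorufin fluorescence via G6PDH and diaphorase coupling, 525/613 nm | Controls: DMSO wells with and without enzyme mix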
G6PDH CS = inhibits Leuconostoc G6PDH, flagging false hits in G6PDH-based assays; Purified L. mesenteroides G6PDH, diaphorase/resazurin coupled fluorescence, 45 min; 200,000 tested, 0.12% active; inhibition, % at 5 µM; AID 1020; in the data active = inhibition above about 50%
Diaphorase inh = inhibits diaphorase or chemically oxidizes, flagging diaphorase assay artifacts; diaphorase resazurin-to-resorufin fluorescence, NADH, 16 min; bacterial (C. kluyveri) enzyme, not human; inhibition, % at 20 µM; 190,000 tested, 0.69% active;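 active = primary screen inhibition at 20 µM above a set limit, cut at about 50% in these data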;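 also: plate controls were DMSO with full reaction for no effect and wells lacking NADH for full effect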
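Test system: diaphorase enzyme from Clostridium kluyveri; amount: diaphorase at 0.14 U/mL in enzyme working solution; detection: fluorescence of resorufin formed from resazurin, Ex 544/Em 590 nm; times: reaction incubation of 16 min at room temperature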
* = called active by the depositor; . = no result given. Compounds with a hit are over-represented: about 1.3% of the library has one in this group of screens.

SMILES	PfG6PD inh	HKDC1 inh	G6PDH CS	Diaphorase inh
Clc1nssc1=Nc1ccccc1	77.2*	-19.3	6.3	-0.4
CCn1c(SCc2nc3sc(C(=O)O)c(C)c3c(=O)[nH]2)nc2ccccc21	-5.7	1.6	7.0	60.9*
COc1ccc(S(=O)(=O)N(C)C[C@H]2Oc3ncc(Br)cc3C(=O)N([C@@H](C)CO)C[C@@H]2C)cc1	-7.1	.	.	.
O=C(CNc1ccc2c(c1)OCO2)N/N=C\c1cn(Cc2ccc(F)cc2)c2ccccc12	.	.	3.3	4.0
CCOC(=O)c1ccc(N=C2SC(C(=O)NCCc3ccccc3)CC(=O)N2C)cc1 (configuration not stated)	2.7	-6.2	-8.2	53.5*
Nc1nn2c(-c3ccccc3)cc(=O)[nH]c2c1N=Nc1ccc(O)cc1	0.6	10.8	24.1	54.4*
O=C(O)CCCN1C(=O)/C(=C\c2ccco2)SC1=S	-11.8	5.4	14.1	59.2*
O=c1c2ccccc2sn1-c1cc(S(=O)(=O)N2CCOCC2)ccc1N1CCOCC1	111.3*	-0.5	7.3	4.1
O=C(O)c1ccccc1-c1ccc(/C=c2\sc3nc4cc(Br)cnc4n3c2=O)o1	58.9	67.8*	16.1	56.1*
CCOCc1nnc(NC(=O)c2cccc(OC)c2)s1	21.9	-5.6	17.5	3.6
Cc1nc2c(c(=O)n1CCC1=CCCCC1)c1nc3ccccc3nc1n2/N=C/c1ccco1	25.6	17.4	0.6	70.2*
Cc1cccc(C)c1NC(=O)CN(C)C(C)C(=O)NCC(=O)Nc1ccc(F)c(F)c1F (configuration not stated)	3.3	-0.9	.	.
C=CC#CC[N+]1(CC#Cc2ccccc2)CCOCC1	71.7*	33.9	1.1	-47.0
Cn1ncc(N=Cc2ccccc2)c1C(N)=O	-9.3	-5.5	10.6	15.5
CCC/C(=N\NC(=O)C1CC1)c1ccc(Br)cc1	-7.4	1.1	.	.
O=C1C=CC(=O)N1CCCCCCN1C(=O)C=CC1=O	95.0*	-9.1	-6.7	1.9
O=C(Cc1ncc(C(F)(F)F)cc1Cl)NCCc1ccccn1	-1.1	-5.1	0.3	6.8
CC(=O)Nc1ccc(C=NNc2ccc(S(=O)(=O)Nc3ccccc3C(=O)O)cc2[N+](=O)[O-])cc1	-25.7	1.7	.	.
Cc1cc2cc(C(c3nnnn3Cc3ccco3)N3CCc4ccccc4C3)c(=O)[nH]c2cc1C (configuration not stated)	32.8	8.1	11.4	58.8*
c1coc(-c2nc3ccccc3nc2-c2ccco2)c1	48.5	17.0	21.0	80.3*
O=[N+]([O-])c1ccc(COc2ccc(CN3CCCC3)cc2)cc1	-0.7	-0.2	.	.
COc1ccccc1CCC(=O)OCC(=O)Nc1cc(C)nn1-c1ccccc1	1.8	-1.6	.	.
CCOC(=O)C1CCN(C(=O)Cn2cnc3sc(C)c(S(=O)(=O)N4CCOCC4)c3c2=O)CC1	-12.2	-2.2	.	.
Oc1ccc(-c2nc(-c3ccc(O)c(O)c3)cs2)cc1	37.2	-0.8	25.4	63.1*
Cc1cccc(C(=O)NC(=S)Nc2ccccc2C(=O)O)c1	19.7	-10.3	8.6	51.1*
SMILES	PfG6PD inh	HKDC1 inh	G6PDH CS	Diaphorase inh
COc1ccccc1OCC(=O)Nn1c(=S)[nH]c2ncccc2c1=O	-11.9	-6.4	-18.4	2.8
COc1ccc(N2CCC(CNC(=O)Nc3cccc(OC)c3)C2)cc1 (configuration not stated)	23.8	-5.6	2.0	56.8*
Cc1ccc(NC(=O)c2ncn(CCCNCC3CCCO3)n2)cc1C (configuration not stated)	-9.3	-3.0	.	.
CC(C)COCc1ccc(O)c2ncccc12	-16.4	-13.5	25.1	55.1*
C[C@@H]1CCCCO[C@H](CN(C)C(=O)Nc2ccccc2)[C@@H](C)CN([C@H](C)CO)C(=O)c2cc(NS(=O)(=O)c3cn(C)cn3)ccc2O1	13.8	.	.	.
CNc1ccc(Br)cc(C(=O)/C=C/c2cccc(Cl)c2Cl)c1=O	47.9	23.4	30.7	67.7*
C[C@@H]1CN([C@@H](C)CO)C(=O)CCCn2nncc2CO[C@@H]1CN(C)C(=O)Nc1ccnc(N2CCOCC2)c1	9.2	.	.	.
CN(C)/N=C/c1c(O)ccc2ccccc12	8.3	14.6	13.1	29.2
COc1cc(/C=N/NC(=O)c2cc3ccccc3cc2O)ccc1OCCN1CCCCC1	51.0	20.1	-2.8	89.3*
COc1ccc(Nc2nc3[nH]c(=O)cc(O)c3s2)cc1	42.1	3.0	20.2	69.2*
Cc1cc(O)c(C(=O)/C=C/c2ccc(Cl)cc2)c(=O)o1	-5.6	10.3	.	.
Cc1ccccc1C(=O)NN1C(=O)CSC1=S	-15.3	-0.4	-10.3	2.6
